Measured values pooled from the literature.
Compare with care: the assays were run in different laboratories.
Target: Calcium/calmodulin-dependent protein kinase kinase 1 (CAMKK1, Homo sapiens, UniProt Q8N5S9)

`C[C@@H]1CCN(c2nccc(-c3cnn4ncccc34)n2)C1` gave a remaining binding of 87% (binding; 1 µM).
`FC(F)(F)Oc1cccc(-c2cnc3ccc(-c4ccncc4)nn23)c1` gave a remaining binding of 43% (cell-free assay, competition with immobilised ligand; 5 µM).
The remaining binding of `CNCc1ccccc1-c1csc([C@@H](C)Nc2nc(C)nc3cc(OC)c(OC)cc23)c1` is reported as 100% (cell-free assay, competition with immobilised ligand; 1 µM).
With `COc1cnc(Nc2cccc(S(N)(=O)=O)c2)nc1N1CCN(c2ccccc2)C(=O)C1` the remaining binding was 100% (binding, competition with immobilised ligand; 1 µM).
The remaining binding of `CC(=O)N1CCC(c2ccc(C(=O)NC(=N)N)cc2C(F)(F)F)CC1` is reported as 100% (cell-free assay, competition with immobilised ligand; 1 µM).
For `C[C@@H](c1ccc(-n2cnc3c(N)ncnc32)cc1)N1CCc2nn(C)c(Cc3ccccc3)c2C1=O`, the remaining binding was 100% (binding, competition with immobilised ligand; 0.1 µM).
For `CO[C@H]1CC[C@H](CNc2ccc(S(=O)(=O)NC(=O)c3ccc(N4CCN(CC5=C(c6ccc(Cl)cc6)CC(C)(C)CC5)CC4)cc3Oc3cnc4[nH]ccc4c3)cc2[N+](=O)[O-])CC1`, the remaining binding was 83% (cell-free assay, competition with immobilised ligand; 1 µM).
With `O=C(c1ccc(Nc2ncc(Cl)c(-c3ccc(Cl)s3)n2)cc1)N1CCC(N2CCCC2)CC1` the remaining binding was 86% (binding, competition with immobilised ligand; 1 µM).
For `N[C@H]1CCN(c2nccc(-c3cnn4ncccc34)n2)C1`, the remaining binding was 100% (binding; 1 µM).
`CS(=O)(=O)NCC[C@H](NC(=O)c1cncc2c1cnn2-c1ccc(F)cc1)c1ccnc(S(C)(=O)=O)c1` gave a remaining binding of 100% (cell-free assay, competition with immobilised ligand; 1 µM).
The remaining binding of `c1cnn2ncc(-c3ccnc(N4CCC45COC5)n3)c2c1` is reported as 97% (binding; 1 µM).
For `O=C(Nc1cnc(Oc2ccc(F)cc2)nc1)N1CCc2ncccc2[C@@H]1c1ccc(F)cc1`, the remaining binding was 92% (cell-free assay, competition with immobilised ligand; 1 µM).
`CN(CCCC(F)(F)F)c1nccc(-c2cnn3ncccc23)n1` has a remaining binding of 100% (binding; 1 µM).
For `O=C(NCCCN1CCOCC1)c1ccc(Nc2nccc(-c3cc4ccccc4s3)n2)cc1`, the remaining binding was 80% (binding, competition with immobilised ligand; 1 µM).
The remaining binding of `CCN1CCN(Cc2ccc(C(=O)Nc3ccc(C)c(Oc4ccc5c(c4)CC(=O)N5)c3)cc2C(F)(F)F)CC1` is reported as 100% (binding, competition with immobilised ligand; 1 µM).
For `CN(c1nccc(-c2cnn3ncccc23)n1)C1CC1`, the remaining binding was 100% (binding; 1 µM).
`CNC(=O)c1ccc(Nc2ncc(C(F)(F)F)c(NCc3nccnc3N(C)S(C)(=O)=O)n2)cc1` gave a remaining binding of 75% (cell-free assay, competition with immobilised ligand; 0.1 µM).
`O=C(NCC1CCOCC1)c1n[nH]cc1NC(=O)c1c(F)cccc1F` gave a remaining binding of 88% (binding, competition with immobilised ligand; 1 µM).
`F[C@@H]1CCN(c2nccc(-c3cnn4ncccc34)n2)C1` has a remaining binding of 100% (binding; 1 µM).
The remaining binding of `O=C(c1ccc(Nc2ncc(Cl)c(-c3cc4ccccc4s3)n2)cc1)N1CCC(N2CCCC2)CC1` is reported as 91% (binding, competition with immobilised ligand; 1 µM).
With `CN(C)c1nccc(-c2cnn3ncccc23)n1` the remaining binding was 78% (binding; 1 µM).
`Cc1cc(C)c(-n2ccn3nc(-c4cccnc4)cc23)cc1NC(=O)c1cc(C#N)cc(S(F)(F)(F)(F)F)c1` gave a remaining binding of 93.6% (cell-free assay, competition with immobilised ligand; 0.1 µM).
